12 molecules from ChEMBL document CHEMBL4196151, “Anti-inflammatory Potential of Flavonoids from the Aerial Parts of Corispermum marschallii” (J Nat Prod, 2018) can be followed below.

Data set [1] concerns Neutrophil. The data set is described as follows: Cytotoxicity against LPS-stimulated human neutrophils assessed as reduction in cell viability up to 50 uM incubated for 1 hr followed by LPS stimulation by propidium iodide staining based method. The procedure, abridged: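 Viability measured by propidium iodide staining in neutrophils (1 × 10^6/mL) cultured in RPMI 1640. Compounds at final 10, 20, 50 μM were added 1 h before LPS (100 ng/mL). Read-out by cytometry, with 0.1% Triton X-100 as positive control.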

The test system of data set [2] is Neutrophil. As to the kind of experiment: Antiinflammatory activity against f-MLP-stimulated human neutrophils assessed as reduction in ROS production incubated for 40 mins measured at intervals of 2 mins by luminol-dependent chemiluminescence assay. Type of data set: functional, cell-based. The procedure, abridged: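 Freshly isolated human neutrophils suspended in HBSS at 2.0 × 10^5/mL and incubated with compounds at final 5, 10, 20 μM, diluted from DMSO stocks. ROS release triggered by f-MLP and read by luminol-dependent chemiluminescence. Quercetin served as positive control. Data as mean ± SEM, ANOVA with Tukey post hoc test.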

The test system of data set [3] is Neutrophil. As to the kind of experiment: Antiinflammatory activity against LPS-stimulated human neutrophils assessed as reduction in IL-8 production incubated for 1 hr followed by LPS stimulation measured after 18 to 24 hrs by ELISA. In kind it is functional, cell-based. The procedure, abridged: (§1)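 Human neutrophils isolated from buffy coat, 1.0 × 10^6/mL in RPMI 1640 with 10% FBS, 10 mM HEPES, 2 mM L-glutamine. Compounds added from 10 mM DMSO stocks at final 10, 20, 50 μM, 1 h before LPS (100 ng/mL). Culture at 37 °C, 5% CO2. Supernatants taken after 18 h by centrifugation and cytokine measured by ELISA. Quercetin positive control; mean ± SEM, ANOVA with Tukey.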
For orientation: An ELISA detects its analyte on a solid surface through an enzyme-linked reagent.

Data set [4] relates to Neutrophil. As to the kind of experiment: Antiinflammatory activity against LPS-stimulated human neutrophils assessed as reduction in TNFalpha production incubated for 1 hr followed by LPS stimulation measured after 18 to 24 hrs by ELISA. Type of data set: functional, cell-based. The procedure, abridged:
as §1

As to `COc1cc(-c2oc3cc(O)c(OC)c(O)c3c(=O)c2O[C@@H]2O[C@H](CO)[C@H](O)[C@H](O)[C@H]2O)ccc1O`, the Activity entry in data set [1] is “Non-Toxic”. The concentration for half-maximal inhibition (IC50) in data set [2] is 38.5 µM; in data set [3], 51.9 µM; in data set [4], 16.3 µM.
In the case of `COc1cc(/C=C/C(=O)OC[C@H]2O[C@@H](Oc3cc4oc(-c5ccc(O)c(O)c5)c(O[C@@H]5O[C@H](CO)[C@H](O)[C@H](O)[C@H]5O)c(=O)c4c(O)c3OC)[C@H](O)[C@@H](O)[C@@H]2O)ccc1O`, the Activity result in data set [1] was “Non-Toxic”. The half-maximal inhibitory concentration (IC50) in data set [2] is 36.6 µM; in data set [3] it was 46.7 µM; in data set [4], 23.2 µM.
As to `COc1c(O)cc2oc(-c3ccc(O)c(O)c3)c(O[C@@H]3O[C@H](CO)[C@H](O)[C@H](O)[C@H]3O[C@@H]3OC[C@](O)(CO[C@@H]4OC[C@H](O)[C@H](O)[C@H]4O)[C@H]3O)c(=O)c2c1O`, the Activity entry in data set [1] is given as “Non-Toxic”. For the same molecule, the IC50 was 5.4 µM in data set [2], 24.5 µM in data set [3] and 9.7 µM in data set [4].
On the same counts, the results for `COc1c(O)cc2oc(-c3ccc(O)c(O)c3)c(O[C@@H]3O[C@H](CO)[C@H](O)[C@H](O)[C@H]3O[C@@H]3OC[C@](O)(CO)[C@H]3O)c(=O)c2c1O` are “Non-Toxic”, 7.1 µM, 7.2 µM and 12.8 µM.
As for `COc1c(O)cc2oc(-c3ccc(O)c(O)c3)c(O[C@@H]3O[C@H](CO[C@@H]4O[C@H](CO)[C@@H](O)[C@H](O)[C@H]4O)[C@H](O)[C@H](O)[C@H]3O)c(=O)c2c1O`, in data set [1], the Activity entry is recorded as “Non-Toxic”. The concentration for half-maximal inhibition (IC50) in data set [2] is 5.7 µM; in data set [3], 28.9 µM; in data set [4], 9.3 µM.
Turning to `COc1c(O)cc2oc(-c3ccc(O)c(O)c3)c(O[C@@H]3O[C@H](CO[C@@H]4OC[C@H](O)[C@H](O)[C@H]4O)[C@H](O)[C@H](O)[C@H]3O)c(=O)c2c1O`, the Activity entry in data set [1] is “Non-Toxic”. The figures for the concentration for half-maximal inhibition (IC50) in data set [2] and in data set [3] were 5.7 µM and 25.5 µM, respectively.
For `COc1cc(/C=C/C(=O)OC[C@H]2O[C@@H](Oc3cc4oc(-c5ccc(O)c(OC)c5)c(O[C@@H]5O[C@H](CO)[C@H](O)[C@H](O)[C@H]5O)c(=O)c4c(O)c3OC)[C@H](O)[C@@H](O)[C@@H]2O)ccc1O`, in data set [1], the Activity result is “Non-Toxic”. Also, the concentration for half-maximal inhibition (IC50) in data set [2] came out at 6 µM; in data set [4], 20.7 µM.
On to `COc1c(O[C@@H]2O[C@H](CO)[C@@H](O)[C@H](O)[C@H]2O)cc2oc(-c3ccc(O)c(O)c3)c(O[C@@H]3O[C@H](CO)[C@H](O)[C@H](O)[C@H]3O)c(=O)c2c1O`, for which, in data set [1], the Activity entry is “Non-Toxic”. The values for the concentration for half-maximal inhibition (IC50) in data set [2] and in data set [3] were 26.9 µM and 66 µM, respectively.
On to `COc1cc(-c2oc3cc(O[C@@H]4O[C@H](CO)[C@@H](O)[C@H](O)[C@H]4O)c(OC)c(O)c3c(=O)c2O[C@@H]2O[C@H](CO)[C@H](O)[C@H](O)[C@H]2O)ccc1O`, for which, in data set [1], the Activity entry was “Non-Toxic”. In addition, the IC50 is 31.5 µM in data set [2], 25.7 µM in data set [3] and 16.3 µM in data set [4].
In the case of `COc1c(O)cc2oc(-c3ccc(O)cc3)c(O[C@@H]3O[C@H](CO)[C@H](O)[C@H](O)[C@H]3O)c(=O)c2c1O`, the figures for the IC50 in data set [2], in data set [3] and in data set [4] were 15.4 µM, 18.1 µM and 11.7 µM, respectively.
On the same counts, the results for `COc1c(O)cc2oc(-c3ccc(O)c(O)c3)c(O[C@@H]3O[C@H](CO)[C@H](O)[C@H](O)[C@H]3O)c(=O)c2c1O` are 3.4 µM, 8 µM and 7.7 µM.
On the same counts, the results for `O=c1c(O)c(-c2ccc(O)c(O)c2)oc2cc(O)cc(O)c12` [QUERCETIN] are 4.4 µM, 33 µM and 20.4 µM.

By IC50 is commonly meant the concentration that inhibits the measured activity by half.
